The structures appear in SMILES notation. pIC50: −log10 of the molar value. Activity calls are given as the source filed them. The rule behind the calls is not given here.

The source of these data is ChEMBL document CHEMBL1153529, “Synthesis of fluorinated brassinosteroids based on alkene cross-metathesis and preliminary biological assessment” (J Med Chem, 2009).

The test system of series [1] is CCRF-CEM. Put plainly: Cytotoxicity against human CEM cells after 72 hrs by calcein-AM assay. In kind it is functional, cell-based. In a few lines: (§1)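 Human normal fibroblast BJ, T-lymphoblastic leukemia CEM and breast carcinoma MCF-7 cells exposed for 72 h to six serial 4-fold dilutions of compound. Surviving cell proportion read by calcein-AM assay and IC50 calculated. Mean ± SD of three independent experiments, each in triplicate. 28-Homocastasterone served as positive control.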

Series [2] deals with BJ. Put plainly: Cytotoxicity against human BJ cells after 72 hrs by calcein-AM assay. In kind it is cell-based. Put shortly: as §1
The subject of series [3] is MCF7. The series can be described thus: Cytotoxicity against human MCF7 cells after 72 hrs by calcein-AM assay. The settings on record: MCF7, 72 h. In kind it is functional, cell-based. Put shortly:
as §1

The species named for series [4] is Rattus norvegicus. The series can be described thus: Displacement of [35S]tert-butylbicyclo[ 2.2.2]phosphorothionate from GABAA receptor in Wistar rat brain membrane at 100 nM relative to control. The series is classed as cell membranes. Put shortly:
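Membranes from male Wistar rat brain incubated 1 h at 37 °C with 2 nM [35S]TBPS and test compound at 100 nM. Binding expressed as % of buffer-only control samples. Mean ± SD of triplicates or quadruplicates. Kruskal-Wallis global test, then Mann-Whitney-Wilcoxon against control.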

For series [5], the system named is Phaseolus vulgaris. The series can be described thus: Brassinolide type activity in Phaseolus Vulgaris L., cv. Pinto assessed as difference of prolongation of second internode at 0.1 umol/L by second-internode bioassay relative to control. In kind it is functional. Put shortly: (§2)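 Bean second-internode bioassay. Compound applied in lanolin; second-internode length measured 5 days after application. Activity taken as the difference in internode prolongation (mm) between treated and control plants. Reported concentrations were 10^-10, 10^-7 and 10^-12 mol/L. Mean ± SD.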

For series [6], the species on record is Rattus norvegicus. The series can be described thus: Inhibition of [35S]tert-butylbicyclo[ 2.2.2]phosphorothionate binding to GABAA receptor in Wistar rat brain membrane relative to control. The series is classed as cell membranes. In a few lines: (§3)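 Male Wistar rat brain membranes incubated 1 h at 37 °C with 2 nM [35S]TBPS and compound at 1 nM to 10 μM, in duplicates. IC50 estimated as the steroid concentration giving half-maximal inhibition of binding. Imax is the maximal suppression of binding.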

For series [7], the system named is Phaseolus vulgaris. Put plainly: Brassinolide type activity in Phaseolus Vulgaris L., cv. Pinto assessed as difference of prolongation of second internode at 1 pmol/L by second-internode bioassay relative to control. The series is classed as functional. In a few lines: as §2
Series [8] can be described thus: Inhibition of [35S]tert-butylbicyclo[ 2.2.2]phosphorothionate binding to GABAA receptor in Wistar rat brain membrane. In kind it is cell membranes. In a few lines:
as §3

On to `CC(C(O)C(O)CC(F)(F)C(F)(F)C(F)(F)C(F)(F)C(F)(F)C(F)(F)F)C1CCC2C3CC(=O)C4CC(O)C(O)CC4(C)C3CCC12C` (centres undefined), for which the pIC50 in series [1] and in series [3] was less than 4.30 in each case. Besides, the Activity result in series [2] is “Non-toxic”.

With `C[C@H]([C@@H](O)[C@H](O)CC(F)(C(F)(F)F)C(F)(F)F)[C@H]1CC[C@H]2[C@@H]3CC(=O)C4C[C@H](O)[C@H](O)C[C@]4(C)[C@H]3CC[C@]12C` (some centres undefined), the pIC50 in series [1] and in series [3] was less than 4.30 throughout. In addition, the Activity entry in series [2] is listed as “Non-toxic”.

As for `C[C@H]([C@@H](O)[C@H](O)CC(F)(C(F)(F)F)C(F)(F)F)[C@H]1CC[C@H]2[C@@H]3COC(=O)[C@H]4C[C@H](O)[C@H](O)C[C@]4(C)[C@H]3CC[C@]12C`, the Activity was 56.6% in series [4], 15.9 mm in series [5], 10.7 mm in series [7] and “Non-toxic” in series [2]. For the same molecule, the Imax in series [6] was 59.4%. Further, the pIC50 in series [1] was less than 4.30; in series [8] it was 7.00; in series [3], less than 4.30.

As to `CC(C(O)C(O)CC(F)(F)C(F)(F)C(F)(F)F)C1CCC2C3CC(=O)C4CC(O)C(O)CC4(C)C3CCC12C` (centres undefined), the negative-log IC50 (pIC50) in series [1] is 4.45; in series [3], 4.32. The Activity result in series [2] is reported as “Non-toxic”.

`CC[C@@H](C(C)C)[C@@H](O)[C@H](O)[C@@H](C)[C@H]1CC[C@H]2[C@@H]3CC(=O)[C@H]4C[C@H](O)[C@H](O)C[C@]4(C)[C@H]3CC[C@]12C`: the pIC50 in series [1] was 4.89; in series [3], less than 4.30. Also, the Activity entry in series [2] is given as “Non-toxic”.

`C[C@H]([C@@H](O)[C@H](O)CC(F)(F)C(F)(F)C(F)(F)C(F)(F)C(F)(F)C(F)(F)F)[C@H]1CC[C@H]2[C@@H]3COC(=O)[C@H]4C[C@H](O)[C@H](O)C[C@]4(C)[C@H]3CC[C@]12C`: the Activity was 47.2% in series [4] and “Non-toxic” in series [2]. In series [6], the Imax turned out to be 57.9%. For the same molecule, the pIC50 was less than 4.30 in series [1], 6.05 in series [8] and less than 4.30 in series [3].

As to `CC(=O)[C@H]1CC[C@H]2[C@@H]3CC[C@H]4C[C@H](O)CC[C@]4(C)[C@H]3CC[C@]12C` [BREXANOLONE], the Activity in series [4] is 56.2%. In series [6], this molecule had an Imax of 79%. In series [8], this molecule had a pIC50 of 7.10.

With `C[C@H]([C@@H](O)[C@H](O)CC(F)(F)C(F)(F)C(F)(F)F)[C@H]1CC[C@H]2[C@@H]3COC(=O)[C@H]4C[C@H](O)[C@H](O)C[C@]4(C)[C@H]3CC[C@]12C`, the figures for the Activity in series [4] and in series [2] were 95.1% and “Non-toxic”, respectively. Also, in series [5], the result was Active. Besides, the pIC50 in series [1] and in series [3] was less than 4.30 each time.
